# From ChEMBL document CHEMBL5303300, “EUbOPEN Chemogenomics Library - Multiplex” (2023)
# Where “and” joins values, the source holds several entries; their conditions need not be identical. Identical values can stand only once.
# Test system: HEK-293T
# Assay: Multiplex assay against HEK293T
# Format: toxicity, cell-based
# Conditions: human, number of replicates 2
# Outline: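 Cells were classed with CellPathfinder machine-learning gating, first as Hoechst high-intensity objects or normal cells, then (normal cells) as healthy, pyknosed or fragmented nuclei, and finally (pyknosed cells) as mitotic or apoptotic. Staining of live cells at seeding used Hoechst33342, BioTracker Green Microtubule Cytoskeleton Dye, MitoTracker Red and Annexin V Alexa Fluor 680, with imaging on a CQ1 microscope at 37°C and 5% CO2 after compound addition. Tubulin, mitochondrial-mass and membrane-permeability phenotypes are per cents of healthy-nucleus cells.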
# [1] = 12 h, 10 µM, compound concentration 10 uM
# [2] = 24 h, 10 µM, compound concentration 10 uM
# [3] = 48 h, 10 µM, compound concentration 10 uM
# [4] = 12 h, 1 µM, compound concentration 1 uM
# [5] = 24 h, 1 µM, compound concentration 1 uM
# [6] = 48 h, 1 µM, compound concentration 1 uM
smiles,measurement,setting,value
CCOC(=O)Nc1cc(-c2ccc(C)c(NS(C)(=O)=O)c2)nn2c(C)nnc12,Population Apoptotic (%),[1],36% and 38% and 52% and 40%
same,Population Fragmented Nuclei (%),[1],2% and 3%
same,Population Healthy Nuclei (%),[1],78% and 74% and 75% and 79%
same,Population Hoechst High Intensity Objects (%),[1],4% and 3%
same,Population Membrane Permeable-Phenotype (%),[1],5% and 11% and 2%
same,Population Mitochondria Different-Phenotype (%),[1],15% and 28% and 21% and 20%
same,Population Mitotic Cells (%),[1],63% and 61% and 47% and 59%
same,Population Normal (%),[1],95% and 96%
same,Population Pyknosed Nuclei (%),[1],19% and 22% and 21% and 17%
same,Population Tubulin-Different-Phenotype (%),[1],56% and 71% and 58% and 55%
same,Total Cell Count,[1],892 and 664 and 646 and 672
same,Population Apoptotic (%),[2],40% and 25% and 30% and 24%
same,Population Fragmented Nuclei (%),[2],3% and 4% and 2%
same,Population Healthy Nuclei (%),[2],82% and 86% and 84% and 85%
same,Population Hoechst High Intensity Objects (%),[2],5% and 4%
same,Population Membrane Permeable-Phenotype (%),[2],3% and 0% and 1%
same,Population Mitotic Cells (%),[2],59% and 75% and 69%
same,Population Normal (%),[2],94% and 95%
same,Population Pyknosed Nuclei (%),[2],13% and 9% and 12% and 10%
same,Population Tubulin-Different-Phenotype (%),[2],32% [middle of 4 runs]
same,Total Cell Count,[2],755 and 1187 and 821 and 806
same,Population Apoptotic (%),[3],25% and 42% and 30% and 29%
same,Population Fragmented Nuclei (%),[3],9% and 5% and 7% and 6%
same,Population Healthy Nuclei (%),[3],83% and 79% and 80% and 82%
same,Population Hoechst High Intensity Objects (%),[3],5% and 9%
same,Population Membrane Permeable-Phenotype (%),[3],0% and 1%
same,Population Mitotic Cells (%),[3],75% and 57% and 69% and 70%
same,Population Normal (%),[3],94% and 90%
same,Population Pyknosed Nuclei (%),[3],7% and 15% and 11%
same,Total Cell Count,[3],1217 and 690 and 964 and 833
O=C1NC(=NCc2cccs2)SC1=Cc1ccc2ncccc2c1,Population Apoptotic (%),[4],54% and 38%
same,Population Fragmented Nuclei (%),[4],6% and 4%
same,Population Healthy Nuclei (%),[4],78% and 85%
same,Population Hoechst High Intensity Objects (%),[4],8% and 7%
same,Population Membrane Permeable-Phenotype (%),[4],4% and 2%
same,Population Mitochondria Different-Phenotype (%),[4],15% and 9%
same,Population Mitotic Cells (%),[4],45% and 61%
same,Population Normal (%),[4],91% and 92%
same,Population Pyknosed Nuclei (%),[4],15% and 10%
same,Population Tubulin-Different-Phenotype (%),[4],46% and 45%
same,Total Cell Count,[4],632 and 733
same,Population Apoptotic (%),[1],54% and 69%
same,Population Fragmented Nuclei (%),[1],1% and 2%
same,Population Healthy Nuclei (%),[1],90% and 92%
same,Population Hoechst High Intensity Objects (%),[1],3% and 6%
same,Population Membrane Permeable-Phenotype (%),[1],4%
same,Population Mitochondria Different-Phenotype (%),[1],21% and 19%
same,Population Mitotic Cells (%),[1],45% and 30%
same,Population Normal (%),[1],96% and 93%
same,Population Pyknosed Nuclei (%),[1],7% and 5%
same,Population Tubulin-Different-Phenotype (%),[1],78% and 72%
same,Total Cell Count,[1],644 and 684
same,Population Apoptotic (%),[5],40% and 31%
same,Population Fragmented Nuclei (%),[5],6% and 4%
same,Population Healthy Nuclei (%),[5],84% and 89%
same,Population Hoechst High Intensity Objects (%),[5],8%
same,Population Membrane Permeable-Phenotype (%),[5],3% and 2%
same,Population Mitochondria Different-Phenotype (%),[5],3% and 5%
same,Population Mitotic Cells (%),[5],59% and 68%
same,Population Normal (%),[5],91%
same,Population Pyknosed Nuclei (%),[5],9% and 6%
same,Population Tubulin-Different-Phenotype (%),[5],19% and 30%
same,Total Cell Count,[5],1066 and 1062
same,Population Apoptotic (%),[2],63% and 77%
same,Population Fragmented Nuclei (%),[2],2%
same,Population Healthy Nuclei (%),[2],91% and 93%
same,Population Hoechst High Intensity Objects (%),[2],6% and 5%
same,Population Membrane Permeable-Phenotype (%),[2],2% and 1%
same,Population Mitochondria Different-Phenotype (%),[2],9% and 12%
same,Population Mitotic Cells (%),[2],36% and 22%
same,Population Normal (%),[2],93% and 94%
same,Population Pyknosed Nuclei (%),[2],5% and 4%
same,Population Tubulin-Different-Phenotype (%),[2],57% and 55%
same,Total Cell Count,[2],699 and 690
same,Population Apoptotic (%),[6],14% and 11%
same,Population Fragmented Nuclei (%),[6],16% and 10%
same,Population Healthy Nuclei (%),[6],80% and 86%
same,Population Hoechst High Intensity Objects (%),[6],9% and 10%
same,Population Membrane Permeable-Phenotype (%),[6],5%
same,Population Mitochondria Different-Phenotype (%),[6],0% and 1%
same,Population Mitotic Cells (%),[6],85% and 88%
same,Population Normal (%),[6],90% and 89%
same,Population Pyknosed Nuclei (%),[6],3%
same,Population Tubulin-Different-Phenotype (%),[6],9% and 14%
same,Total Cell Count,[6],2821 and 2321
same,Population Apoptotic (%),[3],45% and 59%
same,Population Fragmented Nuclei (%),[3],8% and 7%
same,Population Healthy Nuclei (%),[3],87% and 89%
same,Population Hoechst High Intensity Objects (%),[3],8% and 7%
same,Population Membrane Permeable-Phenotype (%),[3],2% and 0%
same,Population Mitochondria Different-Phenotype (%),[3],3% and 5%
same,Population Mitotic Cells (%),[3],54% and 40%
same,Population Normal (%),[3],91% and 92%
same,Population Pyknosed Nuclei (%),[3],3%
same,Population Tubulin-Different-Phenotype (%),[3],21% and 26%
same,Total Cell Count,[3],740 and 737
c1ccc2c(-c3coc4cc(-c5ccc(N6CCNCC6)cc5)cnc34)ccnc2c1,Population Apoptotic (%),[4],49% and 54%
same,Population Healthy Nuclei (%),[4],84% and 87%
same,Population Mitotic Cells (%),[4],50% and 45%
same,Population Normal (%),[4],94%
same,Population Pyknosed Nuclei (%),[4],13% and 10%
same,Population Tubulin-Different-Phenotype (%),[4],46% and 49%
same,Total Cell Count,[4],595 and 552
same,Population Apoptotic (%),[1],75% and 58%
same,Population Healthy Nuclei (%),[1],32% and 33%
same,Population Mitotic Cells (%),[1],24% and 41%
same,Population Normal (%),[1],82% and 84%
same,Population Pyknosed Nuclei (%),[1],59%
same,Population Tubulin-Different-Phenotype (%),[1],86% and 81%
same,Total Cell Count,[1],394 and 507
same,Population Apoptotic (%),[5],36% and 45%
same,Population Healthy Nuclei (%),[5],88% and 87%
same,Population Mitotic Cells (%),[5],63% and 54%
same,Population Normal (%),[5],95% and 93%
same,Population Pyknosed Nuclei (%),[5],9%
same,Population Tubulin-Different-Phenotype (%),[5],34% and 40%
same,Total Cell Count,[5],920 and 770
same,Population Apoptotic (%),[2],85% and 72%
same,Population Healthy Nuclei (%),[2],19% and 24%
same,Population Mitotic Cells (%),[2],14% and 27%
same,Population Normal (%),[2],82% and 80%
same,Population Pyknosed Nuclei (%),[2],71% and 67%
same,Population Tubulin-Different-Phenotype (%),[2],89% and 87%
same,Total Cell Count,[2],387 and 484
same,Population Apoptotic (%),[6],13% and 18%
same,Population Healthy Nuclei (%),[6],90% and 89%
same,Population Mitotic Cells (%),[6],86% and 81%
same,Population Normal (%),[6],93% and 92%
same,Population Pyknosed Nuclei (%),[6],4% and 5%
same,Population Tubulin-Different-Phenotype (%),[6],18% and 22%
same,Total Cell Count,[6],1932 and 1615
same,Population Apoptotic (%),[3],90% and 79%
same,Population Healthy Nuclei (%),[3],11% and 23%
same,Population Mitotic Cells (%),[3],9% and 20%
same,Population Normal (%),[3],81% and 79%
same,Population Pyknosed Nuclei (%),[3],74% and 64%
same,Population Tubulin-Different-Phenotype (%),[3],86% and 91%
same,Total Cell Count,[3],372 and 450
CS(=O)(=O)c1ccc(C(=O)Nc2cc(F)cc(COc3cc(F)c(Br)cc3CN3CC[C@H](O)C3)c2)c(Cl)c1.O=CO,Population Apoptotic (%),[4],74% and 64%
same,Population Healthy Nuclei (%),[4],75% and 74%
same,Population Normal (%),[4],90%
same,Population Pyknosed Nuclei (%),[4],18% and 22%
same,Total Cell Count,[4],602 and 632
same,Population Apoptotic (%),[1],73% and 77%
same,Population Healthy Nuclei (%),[1],78%
same,Population Normal (%),[1],93% and 88%
same,Total Cell Count,[1],459 and 415
same,Population Apoptotic (%),[5],64% and 68%
same,Population Healthy Nuclei (%),[5],79% and 75%
same,Population Normal (%),[5],92% and 89%
same,Total Cell Count,[5],818 and 876
same,Population Apoptotic (%),[2],72% and 81%
same,Population Healthy Nuclei (%),[2],76%
same,Population Normal (%),[2],92% and 86%
same,Total Cell Count,[2],492 and 449
same,Population Apoptotic (%),[6],52% and 51%
same,Population Healthy Nuclei (%),[6],76% and 82%
same,Population Normal (%),[6],92% and 91%
same,Population Pyknosed Nuclei (%),[6],3% and 4%
same,Total Cell Count,[6],1931 and 1977
same,Population Apoptotic (%),[3],75% and 74%
same,Population Healthy Nuclei (%),[3],68%
same,Population Normal (%),[3],83%
same,Population Pyknosed Nuclei (%),[3],18%
same,Total Cell Count,[3],551 and 447
CNS(=O)(=O)c1ccc(N(C)C)c(Nc2ncnc3cc(OC)c(OC)cc23)c1,Population Apoptotic (%),[4],51% and 45%
same,Population Fragmented Nuclei (%),[4],3% and 2%
same,Population Healthy Nuclei (%),[4],81% and 83%
same,Population Hoechst High Intensity Objects (%),[4],5% and 8%
same,Population Membrane Permeable-Phenotype (%),[4],2%
same,Population Mitochondria Different-Phenotype (%),[4],17% and 12%
same,Population Mitotic Cells (%),[4],48% and 54%
same,Population Normal (%),[4],94% and 91%
same,Population Pyknosed Nuclei (%),[4],14%
same,Population Tubulin-Different-Phenotype (%),[4],37% and 34%
same,Total Cell Count,[4],547 and 550
same,Population Apoptotic (%),[1],47% and 54%
same,Population Fragmented Nuclei (%),[1],2% and 3%
same,Population Healthy Nuclei (%),[1],87% and 88%
same,Population Hoechst High Intensity Objects (%),[1],7%
same,Population Membrane Permeable-Phenotype (%),[1],2% and 1%
same,Population Mitochondria Different-Phenotype (%),[1],26% and 24%
same,Population Mitotic Cells (%),[1],52% and 45%
same,Population Normal (%),[1],92%
same,Population Pyknosed Nuclei (%),[1],9% and 8%
same,Population Tubulin-Different-Phenotype (%),[1],59%
same,Total Cell Count,[1],607
same,Population Apoptotic (%),[5],45% and 47%
same,Population Fragmented Nuclei (%),[5],5% and 7%
same,Population Healthy Nuclei (%),[5],86% and 84%
same,Population Hoechst High Intensity Objects (%),[5],7% and 6%
same,Population Membrane Permeable-Phenotype (%),[5],3% and 1%
same,Population Mitochondria Different-Phenotype (%),[5],4%
same,Population Mitotic Cells (%),[5],54% and 52%
same,Population Normal (%),[5],92% and 93%
same,Population Pyknosed Nuclei (%),[5],8%
same,Population Tubulin-Different-Phenotype (%),[5],13% and 17%
same,Total Cell Count,[5],888 and 859
same,Population Apoptotic (%),[2],53% and 62%
same,Population Fragmented Nuclei (%),[2],3% and 5%
same,Population Healthy Nuclei (%),[2],89% and 87%
same,Population Hoechst High Intensity Objects (%),[2],8% and 11%
same,Population Membrane Permeable-Phenotype (%),[2],1%
same,Population Mitochondria Different-Phenotype (%),[2],16% and 20%
same,Population Mitotic Cells (%),[2],46% and 37%
same,Population Normal (%),[2],91% and 88%
same,Population Pyknosed Nuclei (%),[2],7%
same,Population Tubulin-Different-Phenotype (%),[2],51% and 49%
same,Total Cell Count,[2],699 and 675
same,Population Apoptotic (%),[6],18% and 9%
same,Population Fragmented Nuclei (%),[6],13% and 11%
same,Population Healthy Nuclei (%),[6],83% and 85%
same,Population Hoechst High Intensity Objects (%),[6],7% and 8%
same,Population Membrane Permeable-Phenotype (%),[6],5% and 3%
same,Population Mitochondria Different-Phenotype (%),[6],0%
same,Population Mitotic Cells (%),[6],81% and 90%
same,Population Normal (%),[6],92% and 91%
same,Population Pyknosed Nuclei (%),[6],3%
same,Population Tubulin-Different-Phenotype (%),[6],5%
same,Total Cell Count,[6],2132 and 1975
same,Population Apoptotic (%),[3],20% and 37%
same,Population Fragmented Nuclei (%),[3],11% and 8%
same,Population Healthy Nuclei (%),[3],86% and 87%
same,Population Hoechst High Intensity Objects (%),[3],12%
same,Population Membrane Permeable-Phenotype (%),[3],3% and 2%
same,Population Mitochondria Different-Phenotype (%),[3],2%
same,Population Mitotic Cells (%),[3],80% and 62%
same,Population Normal (%),[3],87%
same,Population Pyknosed Nuclei (%),[3],2% and 4%
same,Population Tubulin-Different-Phenotype (%),[3],39%
same,Total Cell Count,[3],1182 and 985
